63 molecules from PubChem BioAssay AID1496 (Sanford-Burnham Center for Chemical Genomics, 2009) can be followed below.

Values joined by “and” are separate entries in the source; they are usually repeats but may differ in a detail not shown here. Identical values can stand only once. The whole screen tested about 220,000 compounds, of which about 990 (0.45%) were called active.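 How the source made its calls: active means inhibition over about 50% at 20 µM in the single-dose screen (limit read from the data); inactive means the rest.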 For the sample, actives were picked, then their nearest neighbours and some compounds at random. The source holds several records for some structures; these can differ, active in one and inactive in another.

Chain of Runt-related transcription factor 1 (Homo sapiens) + Core-binding factor subunit beta (Homo sapiens) (Q01196 whole entry, looked up, the tested form may be a part): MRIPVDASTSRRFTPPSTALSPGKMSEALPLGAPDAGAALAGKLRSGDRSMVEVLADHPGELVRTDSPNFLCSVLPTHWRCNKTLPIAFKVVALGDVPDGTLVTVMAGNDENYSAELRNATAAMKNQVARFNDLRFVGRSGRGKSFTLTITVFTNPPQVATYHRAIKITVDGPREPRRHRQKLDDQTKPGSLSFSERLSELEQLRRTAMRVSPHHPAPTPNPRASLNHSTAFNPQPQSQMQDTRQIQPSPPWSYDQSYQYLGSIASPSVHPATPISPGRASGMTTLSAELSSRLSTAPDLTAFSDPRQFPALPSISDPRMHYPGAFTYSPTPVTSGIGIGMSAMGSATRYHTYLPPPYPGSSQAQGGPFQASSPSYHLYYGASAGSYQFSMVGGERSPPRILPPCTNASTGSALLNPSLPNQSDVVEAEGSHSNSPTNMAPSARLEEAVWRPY
Chain of Runt-related transcription factor 1 (Homo sapiens) + Core-binding factor subunit beta (Homo sapiens) (Q13951 whole entry, looked up, the tested form may be a part): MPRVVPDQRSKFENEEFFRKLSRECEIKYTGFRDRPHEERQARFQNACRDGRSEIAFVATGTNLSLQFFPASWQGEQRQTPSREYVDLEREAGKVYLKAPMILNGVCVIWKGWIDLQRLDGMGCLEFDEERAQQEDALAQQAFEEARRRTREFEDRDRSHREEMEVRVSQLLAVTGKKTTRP

This assay has as its target Runt-related transcription factor 1 (Homo sapiens) + Core-binding factor subunit beta (Homo sapiens) (UniProt Q01196+Q13951). Briefly: inhibitors of RUNX1 Runt–CBFb binding, primary screen, biochemical, FRET, Cerulean-Runt, Venus-CBFb, uHTS (AID 1496).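 Further: 0% = DMSO wells and 100% = excess unlabeled CBFb competitor control.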 Conditions: Cerulean-Runt/Venus-CBFb FRET ratio 530/480, 1 h; at 20 µM; stronger effect = higher value. The essentials: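 Buffer or medium: Tris pH 7.5 buffer with BSA. Assay system: Cerulean-labeled Runt domain protein. Amount: each fluorescent fusion protein 100 nM. Read-out basis: loss of energy transfer signal. Incubation: 1 h compound exposure, room temperature. Probe or stimulus: Venus-CBFb binding partner, 100 nM. Detection: FRET, excitation 422 nm, emission at 530 and 480 nm.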
The term inhibition denotes the relative decrease from the control value, in per cent. Regarding `O=C(CCN1c2ccccc2Sc2ccccc21)Nc1ccccc1`, the inhibition is 0.8% (inactive).

`CCOC(=O)c1ccc(NC(=O)c2nc[nH]c2C(=O)NCc2ccccc2)cc1`: the inhibition was 19.6% (inactive). Then `CC1CCN(c2c(NCc3ccc(C(=O)NCc4ccccc4)cc3)c(=O)c2=O)CC1`, with 0.6% (inactive); and `CCN1CCN(c2nc(Nc3cccc(F)c3)nc(N)c2[N+](=O)[O-])CC1`, with -0.1% (inactive); and `O=C(C[n+]1cc(-c2ccc(Cl)c(Cl)c2)n2c1CCC2)c1cccs1`, with 1.5% (inactive). For `CS(=O)(=O)N(CC(O)Cn1c2ccccc2c2ccccc21)c1cccc2ccccc12` (stereo not drawn), the inhibition is -3.3% (inactive).

`COC(=O)C1=CN(C)C=C(C(=O)OC)C1c1ccc(Cl)cc1Cl`: the inhibition was 110% (active). For `Cc1cccc(N2C(=O)C3C(c4ccccc4)OC4(C(=O)c5ccccc5C4=O)C3C2=O)c1` (stereo not drawn) the value was 115% (active); for `O=S(=O)(Nc1ccc(OC(F)(F)F)cc1)c1cccc2nonc12`, -2.4% (inactive). Then `CCN(CC)CCCN=C(N)N`, with 2.2% (inactive); and `CNC(=S)NNC(=O)c1ccc(N(C)C)cc1`, with 1.6% (inactive). For `CCc1c(C)nc2c(-c3ccccc3)c(C)nn2c1Nc1ccc(NC(C)=O)cc1` the value was -2.4% (inactive).

For the molecule `C=CCNC(=S)NNC(=O)c1cc(Cl)ccc1OC`, the inhibition is 0.2% (inactive).

As to `Cc1c(Cc2ccccc2)c(=O)oc2cc(OCC(N)=O)ccc12`, the inhibition is -0.8% (inactive). Then `COc1ccc(CNC(=O)c2cc3c(=O)n4ccccc4nc3n(CC3CCCO3)c2=N)cc1` (stereo not drawn), with 85.6% (active).

Regarding `O=C1[C@@H]2C(c3cccnc3)=NO[C@@H]2C(=O)N1c1ccc(Cl)cc1Cl`, the inhibition is 9% (inactive).

`CCOC(=O)c1c(NC(=O)NC(C)(C)C)sc2c1CCN(C)C2`: the inhibition was 4.1% (inactive).

Regarding `CCCn1c(=NC(C)=O)c(C(=O)OCC)cc2c(=O)n3ccccc3nc21`, the inhibition was 101% (active). Consider `CC(=O)Oc1ccc(NC(=O)CCC2CCCCC2)c(C(=O)O)c1`, for which the inhibition is -13.2% (inactive). Take `CCN(CC)C(=O)Oc1ccc(Br)cc1C(=O)Nc1ccc(F)c(Cl)c1`: the inhibition is 0.6% (inactive). For `Cc1nc(C(=O)Nc2ccc(Cl)cc2)sc1C1(C)CC(c2ccccc2)=NO1` (stereo not drawn), the inhibition is 1.9% (inactive).

As for `Cc1ccc(/C=C(\C#N)C(=O)Nc2cccc3ncccc23)o1`, the inhibition was 125% (active). In the case of `O=C(Cc1cccc2ccccc12)NNC(=O)Nc1ccc(Cl)cc1`, the inhibition is 1.3% (inactive). `NC(=O)C1(C(N)=O)OC1c1ccc(Cl)cc1Cl` (stereo not drawn): the inhibition was 0.4% (inactive). Then `CCn1c(NC(=O)c2ccccc2)c(-c2cccs2)c(=O)c2ccccc21`, with -4.7% (inactive). For the molecule `CCCCN1CCNC1=S`, the inhibition is 0.1% (inactive). Then `COCCCNC(=S)NCCNc1nc2cc(C)c(C)cc2cc1C#N`, with 82.7% (active).

As to `CCN(CC)CCn1c(N)c(S(=O)(=O)c2ccccc2)c2nc3ccccc3nc21`, the inhibition was 5.9% (inactive).

`Cc1ccc(S(=O)(=O)Nc2ccc3ncccc3c2)cc1`: the inhibition was -1.3% (inactive). For `CCOC(=O)c1ccc(N=C2SC(C(=O)NC)CC(=O)N2CCc2ccccc2)cc1` (stereo not drawn), the inhibition was -3% (inactive).

Turning to `O=C(O)/C=C/c1ccc2c(c1)OCCO2`, the inhibition is 1.9% (inactive). Then `CN(C)S(=O)(=O)c1ccc(Cl)c(NC(=O)COC(=O)CC(NC(N)=O)c2ccc(Cl)cc2)c1` (stereo not drawn), with -1.9% (inactive); and `Cn1c(CC2Sc3ccccc3NC2=O)nnc1SCC(=O)c1ccc(Cl)cc1` (stereo not drawn), with 1.9% (inactive); and `COc1ccc(-c2csc3ncnc(Oc4ccc5c(C)cc(=O)oc5c4)c23)cc1`, with -0.5% (inactive). `CCN1C(=O)/C(=C2/Sc3ccccc3N2CCCS(=O)(=O)O)SC1=S`: the inhibition was 44.8% (inactive) and 56.4% (active). For `CC(C)Cn1c(N)c(C(=O)NCc2cccs2)c2nc3ccccc3nc21` the value was 16.3% (inactive); for `Cc1cccc(N2C(=O)c3cccnc3C2=O)c1`, -2.4% (inactive). Then `CC(/C=C/c1ccco1)=N/NC(=O)C1COc2ccccc2O1` (stereo not drawn), with 2.3% (inactive); and `CCOC(=O)Cc1csc(NC(=O)COc2ccc3c(C)cc(=O)oc3c2)n1`, with 1.8% (inactive); and `COc1ccc2c(CN3CCN(S(=O)(=O)c4cccs4)CC3)cc(=O)oc2c1`, with -1.9% (inactive). Then `CCOc1ccc(-c2nc(N)ncc2-c2ccccc2OC)c(O)c1`, with -2.9% (inactive); and `O=C(NCc1ccco1)C1CCCN(S(=O)(=O)c2cnc[nH]2)C1` (stereo not drawn), with 1.5% (inactive).

On to `N/C(=N\OC(=O)Nc1ccccc1)c1ccno1`, for which the inhibition is 0.1% (inactive). Then `COc1cccc2sc(Nc3nc(C)c(C(C)=O)s3)nc12`, with 66.3% (active).

Consider `CCOc1cccc(/C=N/NC(=S)NCCN2CCOCC2)c1O`, for which the inhibition is -15.6% (inactive). On to `CC(C)C[C@H](CO)Nc1nc(N(C)c2cccc(Cl)c2)c2ncn(C(C)C)c2n1`, for which the inhibition is -4.6% (inactive).

As to `Cc1ccc(-c2cn3cc([N+](=O)[O-])ccc3n2)cc1`, the inhibition was 67.1% (active).

On to `COC(=O)c1ccc(C(=O)OC)c(NC(=S)N2CCN(c3cc(Cl)ccc3C)CC2)c1`, for which the inhibition was 9.1% (inactive). For `COc1ccc(Cl)cc1CSc1ncn[nH]1` the value was -0.7% (inactive); for `COC(=O)Cn1c2ccc(C)cc2c2nc(C)sc21`, 50.7% (active); for `COc1ccc(-c2cn3ccc(C)cc3n2)cc1`, 0.2% (inactive).

On to `Cc1ccc(S(=O)(=O)c2c(N)n(C)c3nc4ccccc4nc23)cc1`, for which the inhibition is 7.1% (inactive). Regarding `CC[C@@H](C)[C@@H](C(=O)N1CCN(C(=O)OC(C)(C)C)CC1)n1cc(CCC(=O)O)nn1`, the inhibition is 2.1% (inactive). Then `COc1ccc(Cl)cc1C(=O)NNC(=O)c1nc2nc(C)cc(C)n2n1`, with -0.8% (inactive); and `COc1ccc2oc(=O)c(C(=O)N3CCCC3)cc2c1`, with 2% (inactive); and `Cc1cc(F)ccc1NC(=O)C(C)n1c2ccccc2c2nc(=O)cc(C)n21` (stereo not drawn), with 1.5% (inactive). Then `CCOC(=O)c1cc2c(=O)n3ccccc3nc2n(CC(C)C)c1=NC(=O)c1c(-c2c(F)cccc2Cl)noc1C`, with 64.1% (active); and `CCN(CC)CCn1c2ccc(Cl)cc2c2nc(C)sc21`, with 0.5% (inactive). Then `Cc1ccc(NS(=O)(=O)c2ccc(N/N=C/c3ccccc3OCC(=O)O)c([N+](=O)[O-])c2)c(C)c1`, with -12.7% (inactive); and `COC(=O)c1cc(NC(=O)c2cc(C(C)(C)C)nn2Cc2cccc(C)c2)ccc1N1CCOCC1`, with -4% (inactive).

On to `O=S(=O)(NC(=S)Nc1ccccc1)c1ccc(F)cc1`, for which the inhibition was 26.8% (inactive). Then `COc1ccc(C2/C=C\CN(CC(C)C)CC(=O)N2Cc2ccc(F)cc2)cc1` (stereo not drawn), with 0% (inactive); and `COc1cc(COCC(O)CN2CCN(Cc3ccc4c(c3)OCO4)CC2)cc(OC)c1OC` (stereo not drawn), with -1% (inactive).
